Compound activity as filed in PubChem BioAssay.
Rows were chosen to be rich in hits. Some 2.2% of all compounds tested hit in one or more screens of this group.
14-3-3 Bad inh: disrupts binding of bovine 14-3-3 zeta to phospho-Bad peptide | 220,000 compounds, 0.71% hits | P63103 | TR-FRET 14-3-3zeta/Dy647-pBad peptide displacement, 1 h | inhibition, % at 21.7 µM;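 active means inhibition above about 70%, limit read from the data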
Target sequence (P63103 whole entry, looked up): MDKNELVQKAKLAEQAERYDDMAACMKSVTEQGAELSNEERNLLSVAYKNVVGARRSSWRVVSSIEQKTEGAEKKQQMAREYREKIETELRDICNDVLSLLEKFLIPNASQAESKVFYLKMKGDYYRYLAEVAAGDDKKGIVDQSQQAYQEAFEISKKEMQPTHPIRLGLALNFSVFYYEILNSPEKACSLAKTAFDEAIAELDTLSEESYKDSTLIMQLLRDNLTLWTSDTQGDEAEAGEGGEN
Hck-Nef inh: human Hck-Nef kinase inhibition; inhibition, % at 20 µM; Recombinant Hck-YEEI plus Nef, Z-Lyte FRET kinase assay; P08631; 220,000 compounds, 0.68% hits;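 active means Hck-Nef kinase inhibition above about 50%, limit read from the data; inactive means inhibition below that limit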
Calb biofilm kill: mixtures killing C. albicans biofilm; C. albicans biofilm persisters + clotrimazole, fluorescence viability; primary screen in compound mixtures of four per well; inhibition, % at 7.6 µM; 120,000 compounds, 0.02% hits; AID 1242;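 active means inhibition above 30.3% in the primary screen of four-compound pools, then above 30% when the compound was retested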;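 further: compounds exposed to preformed 24 h biofilms for 48 h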
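System: C. albicans CAF4-2 wild-type biofilms; Medium: RPMI/MOPS medium, pH 7.0; Reagent: Clotrimazole, 50 µg/mL; Times: biofilm formation 24 h, compound exposure 48 h, 37 °C; Detection: 2-h Alamar Blue fluorescence, 535/590 nm excitation/emission; Evaluation: percent inhibition of biofilm viability.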
eIF4E 4G PPI: eIF4E/eIF4G interaction inhibition in translation initiation | 220,000 compounds, 0.37% hits | inhibition, % at 21.7 µM | TR-FRET eIF4E-eIF4GI(517-606) binding, 2 h | P63073+Q04637;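 active means inhibition above about 30%, limit read from the data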
PERK inhibitor: human PERK inhibition, primary cell-based screen | CHO PERK-DD fusion, SEAP luminescence translation reporter | inhibition, % at 5.6 µM | AID 1416 | Q9NZJ5 | 220,000 compounds, 0.17% hits;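 active means inhibition above the mean inhibition of all tested compounds plus 3 SD, set separately per screening campaign, cut at about 2.9% in these data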;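 further: PERK kinase domain activated by AP20187 dimerizer at 100 nM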
p97 ATPase inh: blocks human p97 ATPase activity; recombinant p97 ATPase, Kinase-Glo ATP luminescence, 3 h; inhibition, % at 8 µM; 220,000 compounds, 0.42% hits; in the data active means inhibition above about 15%
Hck-Nef confirm: Hck-Nef kinase inhibition, confirmation; Recombinant Hck-YEEI:Nef, Z-Lyte FRET kinase assay; shares compounds with Hck-Nef inh; 1,300 compounds, 28% hits; calls only at 10 µM;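 active means average inhibition of at least 50%, with Z-scores no higher than 3 in both the phospho-tyrosine peptide and fluorescence counterscreens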
Large screens that a line does not name were inactive (follow-up assays come after a bar, where shown); [ ] = dose if it differs, or a comment.

CN(Cc1ccccc1)CC(O)COc1ccc(CNCCc2cccnc2)cc1 (stereo not drawn)	none
O=C(CSc1nnc(SCc2ccccc2)s1)N/N=C/c1c[nH]c2ccccc12	14-3-3 Bad inh 93.6, Hck-Nef inh 95.3 | Hck-Nef confirm active
O=c1c2ccccc2sn1-c1cc(S(=O)(=O)N2CCOCC2)ccc1N1CCOCC1	14-3-3 Bad inh 74, Hck-Nef inh 93, eIF4E 4G PPI 71 (no result: Calb biofilm kill) | Hck-Nef confirm active
COC(=O)COc1ccc(C2Nc3c(Cl)ccc(C(=O)O)c3C3C=CCC32)cc1 (stereo not drawn)	Hck-Nef inh 76 | Hck-Nef confirm inactive
Cc1ccc(NC(=O)CN2C(=O)S/C(=C/c3ccc(O)c([N+](=O)[O-])c3)C2=O)cc1C	14-3-3 Bad inh 83.5, Hck-Nef inh 64.1, eIF4E 4G PPI 45.5 | Hck-Nef confirm active
Cc1cc(O)ccc1Nc1nc(-c2sc(N)nc2C)cs1	Hck-Nef inh 62 (no result: Calb biofilm kill) | Hck-Nef confirm active
CCOC(=O)CCc1c(C)n[nH]c1C	none
O=c1[nH]c(CSc2ncnc3sc(-c4ccccc4)cc23)nc2ccccc12	Hck-Nef inh 54.2 | Hck-Nef confirm inactive
Cc1ccnc(NS(=O)(=O)c2cccs2)c1	none (no result: Calb biofilm kill)
CCc1c(C)c(C#N)c2nc3ccccc3n2c1NCC1CCCO1 (stereo not drawn)	none (no result: Calb biofilm kill)
O=C(CCn1[nH]c(=O)c2ccccc2c1=O)NCCO	eIF4E 4G PPI 35 (no result: Calb biofilm kill)
OCC1C2c3ccccc3C(c3ccccc32)C1CO (stereo not drawn)	none
O=C(Cc1ncon1)Nc1ccc(F)c(F)c1F	PERK inhibitor 3.6
CCOC(=O)c1c(NC(=O)C2CCCO2)sc(C(=O)OC(C)(C)C)c1C (stereo not drawn)	Hck-Nef inh 67.6 (no result: Calb biofilm kill) | Hck-Nef confirm inactive
Cn1nc(C(=O)Nc2ccc(S(=O)(=O)N3CCOCC3)cc2)c2ccccc2c1=O	none
Cc1cc(C)c(Nc2cc(S(=O)(=O)O)c(N)c3c2C(=O)c2ccccc2C3=O)c(C)c1	14-3-3 Bad inh 73[fluorescence artefact?], Hck-Nef inh 84, eIF4E 4G PPI 56[fluorescence artefact?] | Hck-Nef confirm active
COc1ccc(C=C2C(=O)c3ccccc3C2=O)cc1O	Hck-Nef inh 105 | Hck-Nef confirm inactive
C/C(=N/NC(=O)c1ccoc1C)c1ccc(NC(=O)c2ccncc2)cc1	none
COC(=O)c1ccccc1NC(=O)COc1ccc(S(=O)(=O)NC(C)C)cc1	none
CC(OCC(O)CN(C)CCOc1ccccc1)c1ccc(Cl)cc1 (stereo not drawn)	14-3-3 Bad inh 74.2 (no result: Calb biofilm kill)
O=C(CN(C(=O)CNS(=O)(=O)c1ccccc1)C1CCCC1)NCC1CCCO1 (stereo not drawn)	none (no result: Calb biofilm kill)
Cc1csc(C(=O)O)c1NC(=O)c1cccc([N+](=O)[O-])c1	none
Cc1cc(=O)oc2cc(OC(=O)c3ccco3)ccc12	Hck-Nef inh 127 | Hck-Nef confirm inactive
CC(C(=O)N1CCN(Cc2ccc3c(c2)OCO3)CC1)c1ccc([N+](=O)[O-])cc1 (stereo not drawn)	none
COc1ccc(C(=O)NCc2ccc(Cl)c(Cl)c2)cc1OC	none
CCCC(=O)Nc1ccc(Cl)c(NC(=O)c2cccc(OC)c2)c1	Hck-Nef inh 60 | Hck-Nef confirm inactive
CCc1ccc(OCCOCC(O)CNC(C)(C)C)cc1 (stereo not drawn)	none
CCOC(=O)C1(Cc2cccc(OC)c2)CCCN(C(=O)CCc2cccnc2)C1 (stereo not drawn)	none
C/C(=N\Nc1ccc(S(N)(=O)=O)cc1[N+](=O)[O-])c1ccc2c(c1)OCO2	Hck-Nef inh 65 | Hck-Nef confirm active
O=S(=O)(Nc1ccccn1)c1ccc(Cl)cc1	none (no result: Calb biofilm kill)
COc1ccc(C2=CC3=C(Br)C(=O)C(C)(OC(=O)c4ccco4)C(=O)C3=CO2)cc1 (stereo not drawn)	Hck-Nef inh 91.9 (no result: PERK inhibitor, p97 ATPase inh) | Hck-Nef confirm active
C=CCn1c(SCC(N)=O)nc2scc(-c3ccc(C)o3)c2c1=O	none
O=C(OCC(=O)N1CCN(C(=O)c2ccco2)CC1)c1cc(-c2ccc(Cl)c(Cl)c2Cl)nc2ccccc12	Hck-Nef inh 50 (no result: Calb biofilm kill) | Hck-Nef confirm active
Cc1cnc(NC(=O)c2cc3ccccc3o2)s1	none
CCCCC1C(=O)CC[C@H]2[C@@H]1CC(=O)[C@@H]2C/C=C\CCCC(=O)O (stereo partly drawn)	none
CCOC(=O)c1cc2c(=O)n3ccccc3nc2n(Cc2ccccc2)c1=N	none (no result: Calb biofilm kill)
COc1ccccc1/C=C/C=N/N1CCN(Cc2ccc(Cl)cc2)CC1	14-3-3 Bad inh 73.7 (no result: Calb biofilm kill)
CCC(=O)Oc1ccc2c(C)cc(=O)oc2c1C	Hck-Nef inh 54 (no result: Calb biofilm kill) | Hck-Nef confirm inactive
C#CCOCCOCCOCCNc1nc(N2CCN(C(=O)Cn3cc(CCCCN)nn3)CC2)nc(N2CCN(C(=O)[C@H](C)n3cc(CCCN=C(N)N)nn3)CC2)n1	14-3-3 Bad inh 80
Cc1cc(C)c2c(n1)sc1c(-c3ccccc3)c(C#N)c(N)nc12	none
CC(C)n1cnc2c(Nc3ccc(C(=O)O)cc3)nc(Cl)nc21	Hck-Nef inh 53 (no result: PERK inhibitor, p97 ATPase inh) | Hck-Nef confirm inactive
CCCCCCc1cc2cc(C(=O)Nc3ccccc3)c(=O)oc2cc1O	Hck-Nef inh 71.8 | Hck-Nef confirm inactive
CCCC(=O)c1c[nH]c(C(=O)NCc2cccnc2)c1	none
COc1ccc(NC(=O)CSc2nnc(NC(=O)c3ccc(S(=O)(=O)N4CCOCC4)cc3)s2)cc1	none
COc1ccccc1S(=O)Cc1ccc(C(=O)O)o1 (stereo not drawn)	none (no result: Calb biofilm kill)
O=C1Nc2ccccc2SC(c2ccccc2)C1O (stereo not drawn)	eIF4E 4G PPI 35.7 (no result: Calb biofilm kill)
CCOC(=O)c1cc2c(=O)n3ccccc3nc2n(CC(C)C)c1=NC(=O)c1ccco1	Hck-Nef inh 105.4 (no result: Calb biofilm kill) | Hck-Nef confirm inactive
Cn1c(SCC(=O)Nc2ccc3c(c2)oc2ccccc23)nnc1-c1ccccc1	14-3-3 Bad inh 72[fluorescence artefact?] (no result: Calb biofilm kill)
CCN(CC)C(=O)C[n+]1cccc(C(N)=O)c1	none
COC(=O)c1sc2ncccc2c1OCc1c(Cl)cccc1Cl	Hck-Nef inh 55.4 (no result: Calb biofilm kill) | Hck-Nef confirm inactive
O=C(CSC1=NCCN1)NC(c1ccccc1)c1ccccc1	none
COc1cccc(CNC(=O)C2CCC(CNS(=O)(=O)c3cccc4nsnc34)CC2)c1 (stereo not drawn)	none (no result: Calb biofilm kill)
Cc1cc(C)c(C)c(C(=O)CSc2nnc(-c3ccc4[nH]c(C)c(C)c4c3)o2)c1C	14-3-3 Bad inh 72.9
CC(C)n1cnc2c(Nc3cccc(Cl)c3)nc(NCCCO)nc21	Hck-Nef inh 96 (no result: PERK inhibitor, p97 ATPase inh) | Hck-Nef confirm active
CC(C)(O)c1nnn(-c2ccccc2)c1C(F)(F)F	none (no result: Calb biofilm kill)
O/N=C/c1cccnc1Sc1ccccc1	none
